Where “and” joins values, the source holds several entries; their conditions need not be identical. Equal entries are not always repeated.
Columns and labels:
Plasmodium falciparum [1] = experiment: In vitro inhibitory activity against chloroquine-resistant Plasmodium falciparum K1; assay type: functional, organism-based
Procedure, shortened: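 Early ring-stage parasites in human A+ erythrocytes, RPMI 1640 with A+ serum and glucose. Twofold serial dilutions in duplicate from DMSO stocks (final DMSO ≤0.5%), 2.5% hematocrit, 1% parasitemia. Incubated 48 h at 37 °C under 93% N2/3% O2/4% CO2. Growth read as parasite lactate dehydrogenase activity (APAD/NBT reagent, 15 min, OD 550 nm). IC50 by linear regression, at least three separate determinations.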

[2] = target: T1, Histidine-rich protein PFHRP-II (Plasmodium falciparum) (UniProt P05227); experiment: Inhibition of beta-hematin formation; No; assay type: functional
T1 sequence (whole entry): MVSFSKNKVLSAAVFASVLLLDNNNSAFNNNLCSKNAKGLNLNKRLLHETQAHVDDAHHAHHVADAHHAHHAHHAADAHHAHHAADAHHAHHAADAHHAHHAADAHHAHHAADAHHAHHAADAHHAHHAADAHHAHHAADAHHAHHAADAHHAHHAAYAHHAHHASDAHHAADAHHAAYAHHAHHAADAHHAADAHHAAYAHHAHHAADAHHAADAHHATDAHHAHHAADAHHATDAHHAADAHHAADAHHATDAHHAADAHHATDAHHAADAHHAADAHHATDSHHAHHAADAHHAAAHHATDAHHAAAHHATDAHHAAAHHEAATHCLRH

Plasmodium falciparum [3] = experiment: In vitro inhibitory activity against chloroquine-sensitive Plasmodium falciparum HB3
DLD-1 [4] = experiment: Cytotoxicity against DLD-1 cells when the drug is exposed for a time of 1 hr; assay type: functional, cell-based; conditions: Homo sapiens, DLD-1, 1 h
[5] = target: T1, Histidine-rich protein PFHRP-II (Plasmodium falciparum); experiment: Inhibition of beta-hematin formation; Yes; assay type: functional
A549 [6] = experiment: Cytotoxicity against A549 cells when the drug is exposed for a time of 1 hr; assay type: functional, cell-based; conditions: Homo sapiens, A549, 1 h
MAC15A [7] = experiment: Cytotoxicity against MAC15a cells when the drug is exposed for a time of 1 hr; assay type: functional, cell-based; conditions: Mus musculus
MAC15A [8] = experiment: Cytotoxicity against MAC15a cells when the drug is exposed for a time of 96 hr; assay type: functional, cell-based; conditions: Mus musculus
Mus musculus = experiment: Inhibitory activity against Plasmodium berghei (ANKA) in mice at a dose of 20 mg/kg for 4 days; assay type: functional; design: scale not given: the % may be the effect or the level left
Procedure, shortened: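 Peters' 4-day suppressive test. Female BALB/c mice (18-20 g) were inoculated iv with 1 × 10⁷ P. berghei ANKA-infected erythrocytes. Drug was given ip in 0.2 mL daily for 4 consecutive days, 5 mice per group, with chloroquine diphosphate as positive control. Blood smears were taken on day 5. % suppression of parasitemia was calculated against untreated infected controls for each dose.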

A549 [9] = experiment: Cytotoxicity against A549 cells when the drug is exposed for a time of 96 hrs; assay type: functional, cell-based; conditions: Homo sapiens, A549, 96 h
DLD-1 [10] = experiment: Cytotoxicity against DLD-1 cells when the drug is exposed for a time of 96 hrS; assay type: functional, cell-based; conditions: Homo sapiens, DLD-1, 96 h

Compound	IC50 (Plasmodium falciparum [1]) [µM]	IC50 (Plasmodium falciparum [3]) [µM]	IC50 (DLD-1 [4]) [µM]	beta-hematin formation inhibition (yes/no) [5]	IC50 (A549 [6]) [µM]	IC50 (MAC15A [7]) [µM]	further results
O=C(O)c1c2nc3ccccc3c-2[nH]c2ccccc12	> 100						inhibition [2]: No inhibition
C[n+]1c2ccccc2cc2[n-]c3ccc([N+](=O)[O-])cc3c21	0.65	0.14	48.9	Inhibition	35.6	35.4	
C[n+]1c2ccccc2c(Cl)c2[nH]c3ccc(Cl)cc3c21	7.62						
NC(=O)c1c2nc3ccccc3c-2[nH]c2ccccc12	> 100						inhibition [2]: No inhibition
C[n+]1c2ccc(Br)cc2cc2[nH]c3ccc(Br)cc3c21.[I-]	0.049	0.026		Inhibition			IC50 (MAC15A [8]): 6.04 µM
C[n+]1c2ccccc2cc2[n-]c3c([N+](=O)[O-])cccc3c21	6.92	4.14	> 100		> 100	> 100	Activity (Mus musculus): 11.9% and 23.5%
C[n+]1c2ccc(Br)cc2cc2[nH]c3ccccc3c21.[I-]	0.26	0.45	> 100	Inhibition	> 100	> 100	IC50 (A549 [9]): 2.07 µM; IC50 (MAC15A [8]): 5.79 µM; IC50 (DLD-1 [10]): 2.29 µM
CCN(CC)CCCC(C)Nc1ccnc2cc(Cl)ccc12.O=P(O)(O)O.O=P(O)(O)O (centres undefined) [CHLOROQUINE PHOSPHATE]				Inhibition			
c1ccc2nc3c(cc2c1)[nH]c1ccccc13 [QUINDOLINE]	> 100						inhibition [2]: No inhibition
CC(=O)Nc1ccc2[n-]c3cc4ccccc4[n+](C)c3c2c1	0.52	0.47	> 100		> 100	> 100	Activity (Mus musculus): 13.3% and 14.7%; IC50 (A549 [9]): 5.04 µM; IC50 (MAC15A [8]): 15.5 µM; IC50 (DLD-1 [10]): 20.4 µM
C[n+]1c2ccccc2cc2[nH]c3ccc(Br)cc3c21.[I-]	0.26	0.19		Inhibition		66.2	
C[n+]1c2ccccc2c(Cl)c2[nH]c3cc(Br)ccc3c21	7.18					23.1	
C[n+]1c2ccccc2c(Cl)c2[nH]c3cc(Cl)ccc3c21	27					14.4	
C[n+]1c2ccccc2cc2[n-]c3c([N+](=O)[O-])cc([N+](=O)[O-])cc3c21	0.65	0.45	> 100	Inhibition	> 100	28.5	Activity (Mus musculus): 20.3% and 30.2%
C[n+]1c2ccccc2cc2[nH]c3ccccc3c21 [CRYPTOLEPTINE IODIDE]	0.44		93		61.4	67.2	IC50 (A549 [9]): 0.55 µM; IC50 (MAC15A [8]): 9.65 µM; IC50 (DLD-1 [10]): 1.44 µM; inhibition [5]: Inhibition
C[n+]1c2ccc(Br)cc2c(Cl)c2[nH]c3ccccc3c21	4.75						
C[n+]1c2ccccc2c(Cl)c2[nH]c3ccccc3c21	0.24	1.67				30.5	
